Measurements gathered from unrelated publications.
Compare with care: the assays were run in different laboratories.
Target: Tyrosine-protein kinase Lck (LCK, Homo sapiens, UniProt P06239)

| SMILES | assay | setting | endpoint | result |
| --- | --- | --- | --- | --- |
| CC#CC(=O)N1CCC[C@H]1c1nc(-c2ccc(C(=O)Nc3ccccn3)cc2)c2c(N)nccn12 | enzyme activity, inhibitor | 1 µM | inhibition | 10% |
| CNC(=O)c1ccccc1Nc1nc(Nc2ccc(CO)nc2)ncc1Cl | enzyme activity, inhibitor | 1 µM | remaining activity | 3.38% |
| C[C@H]1CC[C@H](n2c3cnccc3c3cnc(Nc4ccc5c(n4)CCN(C(=O)CO)C5)nc32)CC1 | binding, competition with immobilised ligand | 1 µM | remaining binding | 49% |
| CCCCC(=O)Nc1ccc(-c2ccc3ncn(CCC)c(=O)c3c2)cn1 | binding, competition with immobilised ligand | 0.5 µM | remaining binding | 100% |
| C#Cc1cc(-c2cc(Nc3nc(N[C@@H](C)c4ccc(F)cn4)ncc3Cl)n[nH]2)ccc1C=O | enzyme activity, inhibitor | 0.2 µM | inhibition | 78.9% |
| C#Cc1cnc(Nc2ccc(CO)nc2)nc1Nc1ccccc1S(C)(=O)=NC#N (stereo not shown) | enzyme activity, inhibitor | 1 µM | remaining activity | 12.7% |
| C=CC(=O)N1CCC[C@@H](n2nc(-c3ccc(Oc4ccccc4)cc3)c3c(N)ncnc32)C1 | enzyme activity, inhibitor | 1 µM | inhibition | 99% |
| C#Cc1cnc(Nc2ccc(CO)cc2)nc1Nc1ccccc1C(=O)NC | enzyme activity, inhibitor | 1 µM | remaining activity | 2.4% |
| C1=C/COCc2cc(ccc2OCCN2CCCC2)Nc2nccc(n2)-c2cccc(c2)COC/1 | binding | 0.1 µM | remaining binding | 53% |
| CN1CCN(C(=O)c2ccc(NC(=O)Nc3ccc(N(C)c4ccnc(Nc5ccc(CS(C)(=O)=O)cc5)n4)cc3)cc2)CC1 | binding, competition with immobilised ligand | 1 µM | remaining binding | 85% |
